According to ChEMBL document CHEMBL1131025, “14-Desoxy analogues of naltrindole and 7-spiroindanyloxymorphone: the role of the 14-hydroxy group at delta opioid receptors” (J Med Chem, 1998):

Legend:
Cavia porcellus [1] = species on record: Cavia porcellus; assay: Antagonist potency (Ke) was evaluated in guinea pig ileum(GPI); type: functional
Method in brief: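 Antagonist potency came from IC50-ratio tests in which smooth muscle was preincubated 15 min with antagonist before agonist challenge.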

Cavia porcellus [2] = species on record: Cavia porcellus; assay: Agonist activity (ability to decrease the twitch height of the electrically stimulated smooth muscle) in electrically stimulated guinea pig ileum (GPI); type: functional
Method in brief: (§1)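 Electrically stimulated guinea pig ileum. Agonism read as a drop in twitch height. Compounds were first tested at 1 μM. Full agonists were then run at 4-6 concentrations to build a dose-response curve and give the IC50 for half-maximal response (n ≥ 3). Partial responders were reported as percent of maximal agonist response.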

Mus musculus = species on record: Mus musculus; assay: Agonist vas deferens(MVD); type: functional
Method in brief: as §1, with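 “mouse vas deferens.” for “guinea pig ileum.”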

[3] = target: Kappa-type opioid receptor (Cavia porcellus) (UniProt P41144); assay: Antagonistic activity expressed as IC50 ratio against ethylketazocine (EK) Opioid receptor kappa 1 in smooth muscle preparations; type: functional
Method in brief: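 Electrically stimulated guinea pig ileum. The preparation was preincubated 15 min with test compound (100 nM) before challenge with a standard agonist: morphine for μ, ethylketazocine for κ. The ratio is agonist IC50 with antagonist divided by control IC50 of agonist alone (n ≥ 3).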

[4] = target: Delta-type opioid receptor (Mus musculus) (UniProt P32300); assay: Antagonistic activity expressed as IC50 ratio against DADLE-Opioid receptor delta 1 in smooth muscle preparations of mouse vas deferens(MVD); type: functional
Method in brief: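 Electrically stimulated mouse vas deferens. The preparation was preincubated 15 min with test compound (100 nM) before challenge with the standard δ agonist DADLE. The ratio is DADLE IC50 with antagonist divided by control IC50 of DADLE alone (n ≥ 3).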

Cavia porcellus [5] = species on record: Cavia porcellus; assay: (§2) Agonist activity (ability to decrease the twitch height of the electrically stimulated smooth muscle) in electrically stimulated guinea pig ileum(GPI); type: functional, Muscle tissue; method in brief: as §1
Cavia porcellus [6] = species on record: Cavia porcellus; assay: as §2; type: functional, organism-based; conditions: Muscle tissue; method in brief: as §1

Chain of Kappa-type opioid receptor (Cavia porcellus) (P41144 whole entry): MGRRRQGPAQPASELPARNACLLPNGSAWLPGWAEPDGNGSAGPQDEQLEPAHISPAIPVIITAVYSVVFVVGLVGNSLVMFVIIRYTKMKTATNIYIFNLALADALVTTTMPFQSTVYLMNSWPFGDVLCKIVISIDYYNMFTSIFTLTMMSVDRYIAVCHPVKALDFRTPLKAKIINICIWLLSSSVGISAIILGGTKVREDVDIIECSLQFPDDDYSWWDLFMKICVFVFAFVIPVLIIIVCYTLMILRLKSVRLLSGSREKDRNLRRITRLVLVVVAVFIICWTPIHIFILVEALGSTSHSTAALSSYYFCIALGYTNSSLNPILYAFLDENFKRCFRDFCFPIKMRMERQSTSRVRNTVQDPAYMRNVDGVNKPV
Chain of Delta-type opioid receptor (Mus musculus) (P32300 whole entry): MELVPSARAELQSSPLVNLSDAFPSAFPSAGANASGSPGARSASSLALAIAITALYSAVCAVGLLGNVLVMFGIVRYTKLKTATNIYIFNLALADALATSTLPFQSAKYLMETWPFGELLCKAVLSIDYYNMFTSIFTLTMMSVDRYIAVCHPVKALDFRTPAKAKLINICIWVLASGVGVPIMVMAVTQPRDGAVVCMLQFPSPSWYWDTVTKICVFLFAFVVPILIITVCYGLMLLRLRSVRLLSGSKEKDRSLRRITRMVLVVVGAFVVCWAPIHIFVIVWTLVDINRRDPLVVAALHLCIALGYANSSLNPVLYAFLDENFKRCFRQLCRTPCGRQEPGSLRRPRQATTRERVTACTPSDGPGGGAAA

## Oc1ccc2c3c1O[C@H]1c4[nH]c5ccccc5c4CC4C(C2)N(CC2CC2)CCC341 (some centres not stated)
Cavia porcellus [1]
  Ke: 2.98
Cavia porcellus [2]
  Max response: 16.85%
Mus musculus
  Max response: 22.6%
[3]
  IC50 ratio: 1.64
[4]
  IC50 ratio: 34.6

## CN1CC[C@]23c4c5ccc(O)c4O[C@H]2C(=O)C2(Cc4ccccc4C2)C[C@@]3(O)[C@H]1C5 [SPIROINDANYLOXYMORPHONE]
Cavia porcellus [5]
  Max response: 55%
[3]
  IC50 ratio: 1

## Oc1ccc2c3c1O[C@H]1c4[nH]c5ccccc5c4C[C@@]4(O)[C@@H](C2)N(CC2CC2)CC[C@]314 [NALTRINDOLE]
Cavia porcellus [5]
  Max response: 7.6%
Mus musculus
  Max response: 37.1%

## CN1CCC23c4c5ccc(O)c4O[C@H]2C(=O)C2(Cc4ccccc4C2)CC3C1C5 (some centres not stated)
Mus musculus
  Max response: 58.6%
[4]
  IC50 ratio: 0.85
Cavia porcellus [6]
  IC50: 153 nM
